CRFBP-R2 block – antagonists of CRF-binding protein/CRF-R2 receptor complex | HEK293 CRF-R2/CRF-BP, CRF-induced calcium fluorescence | inhibition, % at 11.8 µM | 0.59% of 350,000 active | AID 588475;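 active = inhibition of the ligand-induced calcium signal above about 50% at the single tested concentration, limit read from the data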
PKA-R2B act – activators of human PKA-R2B complex. 0.079% of 340,000 active. PKA-R2B holoenzyme dissociation, Cy5-IP20 fluorescence polarization; R2B truncated from residue 108, S112A mutant; 0% DMSO only, 100% 113 µM cGMP. AID 504700. activation, % at 11.4 µM. P22694+P31323;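 active = activation above a cutoff set at the mean over all compounds plus 3 SD, cut at about 18% in these data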;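 note: higher means more holoenzyme dissociation and a rise in polarization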
Target sequence (P31323 whole entry, looked up, other chains not shown, the tested form may be a part): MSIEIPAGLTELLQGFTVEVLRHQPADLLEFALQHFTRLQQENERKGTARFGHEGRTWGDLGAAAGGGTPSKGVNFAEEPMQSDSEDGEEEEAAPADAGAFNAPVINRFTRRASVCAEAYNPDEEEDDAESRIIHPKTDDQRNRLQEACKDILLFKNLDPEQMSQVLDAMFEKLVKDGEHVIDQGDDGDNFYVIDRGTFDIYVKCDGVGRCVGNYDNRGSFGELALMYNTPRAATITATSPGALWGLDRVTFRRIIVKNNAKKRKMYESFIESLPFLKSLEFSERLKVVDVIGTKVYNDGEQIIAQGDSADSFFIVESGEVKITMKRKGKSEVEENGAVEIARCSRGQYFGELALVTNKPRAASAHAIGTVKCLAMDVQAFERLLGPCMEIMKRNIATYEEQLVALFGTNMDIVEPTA
PKA-R1A act – PKA-R1A complex activation. P00514+P68181. PKA-R1A dissociation, Cy5-IP20 fluorescence polarization; scaled: DMSO 0%, 113 µM cGMP 100%. activation, % at 11.4 µM. 0.083% of 340,000 active;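 active = percent activation above the mean of all tested compounds plus 3 SD, cut at about 19% in these data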;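 note: higher means more PKAc released from R1A so a rise in polarization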
SIRT5 block – sirtuin-5 (human) deacylase inhibition | Q9NXA8 | Purified SirT5, succinyl-peptide AMC, trypsin-coupled fluorescence | inhibition, % at 15 µM | 1.1% of 330,000 active; in the data active = inhibition above about 15%
S100A4 MyoIIA – inhibitors of human S100A4 binding to myosin IIA peptide | 0.14% of 360,000 active | AID 652163 | S100A4/TAMRA-MyoIIA peptide fluorescence polarization | inhibition, % at 10.7 µM | P26447;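 active = mean inhibition of at least 70% across replicates, with every replicate also reaching that level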
Target sequence (P26447 whole entry, looked up): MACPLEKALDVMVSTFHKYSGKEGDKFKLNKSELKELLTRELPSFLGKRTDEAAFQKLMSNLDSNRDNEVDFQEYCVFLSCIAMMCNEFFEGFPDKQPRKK
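Assay system: human S100A4 monomer with TAMRA-labelled myosin IIA peptide / Buffer or medium: Calcium-containing HEPES buffer, pH 7.2 / Reagent: TAMRA-labelled myosin IIA heavy-chain peptide probe, 5 nM / Compound: one dose per compound / Timing: polarization read 5 min after assay mix addition, stable 5–60 min / Benchmarks: neutral control DMSO, positive control TFP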
Active calls of the source: *; . = no result shown; + = active, no number. Rows were chosen to be rich in hits. Some 1.5% of all compounds tested hit in one or more screens of this group.

SMILES	CRFBP-R2 block	PKA-R2B act	PKA-R1A act	SIRT5 block	S100A4 MyoIIA
CCC(c1nnnn1-c1ccc2c(c1)OCCO2)N1CCC(n2c(=O)[nH]c3ccccc32)CC1 (centres undefined)	.	.	.	-6	12
CC=Cc1ccc2n(c1=O)C[C@H]1[C@H](CO)[C@@H](C(=O)N(C)C)[C@@H]2N1C (mixture of isomers)	.	.	.	-2	-1
Cc1cccc(S(=O)(=O)N2[C@@H]3c4ccc(-c5cccc(F)c5)c(=O)n4C[C@H]2[C@H](CO)[C@H]3C(=O)O)c1	.	.	.	-29	19
O=C(NCC1=C(c2ccc3ccccc3c2)C[C@@H]2CC[C@H]1N2Cc1ccco1)c1ccncc1	-2	-3	-3	25*	-9
CCOc1ccccc1N1C(=O)NC(=O)/C(=C/c2ccc3c4c(cccc24)CC3)C1=O	19	-6	-15	.	.
COc1ccc(CN2C(=O)NC(=O)/C(=C/c3cc(OC)c(OC)c(OC)c3)C2=O)cc1	0	1	-2	0	-10
COC(=O)[C@H]1[C@H](CO)[C@H]2Cn3c(ccc(C4=CCCCC4)c3=O)[C@@H]1N2CCc1ccccc1	.	.	.	-9	-3
O=C1NC(=S)NC(=O)C1=Cc1ccc(Br)s1	-8	-6	6	24*	-40
COC1CCC(OC2CC(C3(C)CCC4(CC(O)C(C)C(C(C)/C=C(\C)C(=O)C(C)CC(C)C(=O)O)O4)O3)OC3(OC(C4OC(O)(CO)C(C)CC4C)CC3C)C2C)OC1C (centres undefined)	-42	12	4	24*	-3
O=C(Cc1cccnc1)N1CCCCN2[C@H](C1)[C@H](c1ccc(C#CC3CC3)cc1)[C@@H]2CO	.	.	.	0	-4
CCCCN1CCC(C#N)(Nc2ccccc2)CC1	-1	1	4	22*	-8
O=C(N/N=C/c1c(O)n(Cc2ccco2)c(=O)[nH]c1=O)c1ccccc1O	11	6	-14	15*	6
c1ccc(-c2ccncc2)cc1	-17	-1	-2	1	99*
Cc1ccc(N2C(=O)NC(=O)/C(=C/c3ccoc3)C2=O)cc1	-13	3	-3	18*	-22
COc1cccc2c1C(=O)c1c(O)c3c(c(O)c1C2=O)CC(O)(C(C)=NO)CC3OC1CC(N)C(O)C(C)O1 (centres undefined)	-18	-8	-8	-1	+
C=CCN1C(=S)N[C@@H]2c3ccccc3O[C@@]1(C)[C@@H]2C(=O)OCC	.	.	.	0	5
COC(=O)[C@@H]1[C@@H](CO)[C@@H]2Cn3c(ccc(C4=CCCCC4)c3=O)[C@H]1N2Cc1cccnc1	.	.	.	-24	-1
N#Cc1cccc(-c2ccc([C@@H]3[C@H](CO)N4CCCCN(C(=O)Cc5ccccc5)C[C@@H]34)cc2)c1	.	.	.	-5	-19
CCN1C[C@]2(COC)CC[C@H](OC)[C@@]34C1[C@]1(OCO[C@@]15C[C@H](OC)[C@H]1C[C@@H]3[C@@H]5[C@H]1OC)[C@@H](O)[C@H]24	-9	9	-7	-3	-4
COC(=O)[C@@H]1[C@@H](CO)[C@@H]2Cn3c(ccc(-c4ccccc4)c3=O)[C@H]1N2CCc1ccccc1	.	.	.	16*	0
COc1ccc(-n2c(/C=C3\C(=O)Nc4ccccc43)nc3ccccc3c2=O)cc1	12	3	0	112*	4
Oc1ccc(/C=N/NP(=S)(c2ccccc2)c2ccccc2)cc1	52*	2	-10	.	.
O=C(O)Cn1cc(/C=C2\C(=O)NC(=O)N(c3ccc(Br)cc3)C2=O)c2ccccc21	-16	-7	5	2	101*
Cc1cc2c(C(C)C)c(O)c(O)c(C=O)c2c(O)c1-c1c(C)cc2c(C(C)C)c(O)c(O)c(C=O)c2c1O	.	.	.	25*	-9
COC(=O)[C@@H]1[C@@H](CO)[C@@H]2Cn3c(cccc3=O)[C@H]1N2C(=O)C1CCC1	.	.	.	0	-4
SMILES	CRFBP-R2 block	PKA-R2B act	PKA-R1A act	SIRT5 block	S100A4 MyoIIA
O=C1NC(=O)N(Cc2ccccc2)C(=O)/C1=C\c1ccco1	-40	1	-7	25*	-33
CCCCN1C(=O)/C(=C/C=C/c2ccco2)C(=O)NC1=S	-4	5	-8	38*	-107
CC=Cc1ccc2n(c1=O)C[C@@H]1[C@@H](CO)[C@H](C(=O)OC)[C@H]2N1CC1CC1 (mixture of isomers)	.	.	.	-7	8
O=C(O)[C@H]1[C@H](CO)[C@H]2Cn3c(ccc(C4=CCCCC4)c3=O)[C@@H]1N2C(=O)Cc1ccccn1	.	.	.	-19	0
O=C(O)[C@H]1[C@H](CO)[C@H]2Cn3c(ccc(-c4ccncc4)c3=O)[C@@H]1N2S(=O)(=O)c1ccccc1F	.	.	.	-45	6
CCOC(=O)[C@]12Cc3cc4ccccc4cc3[C@H]1N(Cc1ccccc1)C(=O)c1cc(OC)ccc12	.	.	.	-8	-1
Cc1ccc(OC(=O)N(C)C[C@@H]2OCc3cnnn3CCCC(=O)N([C@H](C)CO)C[C@H]2C)cc1	-1	1	6	-3	-2
CC(C)(C)C(=O)c1cn(CC(=O)NCc2ccco2)c2ccccc12	-2	1	10	17*	-12
CN1C(=O)/C(=C\c2ccc(Br)s2)C(=O)NC1=S	-15	1	3	4	-124
CCCCCC[N+](=O)[O-]	12	6	2	.	-5
CCCC#Cc1ccc([C@@H]2[C@@H](CO)N3CCCCN(C(=O)Cc4ccccn4)C[C@@H]23)cc1	.	.	.	0	4
Oc1cc(Cl)c(Cl)c(Cl)c1	55*	0	-15	.	-25
CCCCCCCCCCCCCCCC[N+](C)(C)C	66*	2	1	4	6
CC(=O)OC1(c2ccccc2)CCN(C)CC1(C)C (centres undefined)	7	-7	0	15*	6
O=c1c2ccccc2nc(/C=C/c2ccc([N+](=O)[O-])o2)n1-c1ccc(O)cc1	-6	.	.	2	8
COC(=O)[C@@H]1[C@@H](C(=O)OC)C2(c3ccccc3-c3ccccc32)N(c2ccc(Cl)cc2)N1C#N	-17	3	3	17*	-1
CN(C)P(=O)(NC(=O)c1cccn1C)N(C)C	107*	-4	-8	0	-1
C=CC1CN2CCC1C[C@@H]2CO (some centres undefined)	.	.	.	0	-9
NS(=O)(=O)c1ccc(-c2ccc(C=C3C(=O)NC(=S)NC3=O)o2)cc1	.	.	.	35*	2
CC1(CCO)CC(C)(CCc2ccccc2)OO1 (centres undefined)	.	.	.	2	-65
COc1ccc(C#Cc2ccc([C@@H]3[C@H]4CN(C(=O)Cc5ccccc5)CCCCN4[C@H]3CO)cc2)cc1	.	.	.	-1	13

From PubChem
